# Rows were chosen to be rich in hits. Some 4.8% of all compounds tested hit in one or more screens of this group.
# NLRP3 yeast inh: NALP3 inhibition in yeast. Yeast reconstituted NLRP3/ASC/caspase-1, beta-gal luminescence, 24 h. inhibition, % at 10 µM. 330,000 compounds, 0.39% hits. AID 2825;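 active means inhibition of 50% or more; inactive means inhibition below 50%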;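 further: plate controls were induced DMSO wells for no effect and uninduced yeast grown without galactose for full effect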
# Calb FLC: C. albicans growth modulation with fluconazole; 300,000 compounds, 0.57% hits; C. albicans CaCi-2 + fluconazole, Alamar Blue growth, 48 h; growth inhibition, % (concentration not given with the values); AID 1979;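 active means growth inhibition above about 58% in most replicates, limit read from the data, passing the limit was not always enough; inconclusive means exactly half the replicates above a set limit; inactive means most replicates below a set limit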;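 further: all wells also contain fluconazole at 8 µg/ml as a sub-toxic cotreatment; 0% = median of DMSO wells and 100% = median of geldanamycin control wells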
# NALP1 inh: inhibitors of NALP1 inflammasome in yeast | 280,000 compounds, 0.61% hits | S. cerevisiae NALP1/ASC/caspase-1 growth, X-gal OD620, 72 h | inhibition, % at 10 µM | AID 2071; in the data active means inhibition mostly above about 24%, no sharp cut-off; inactive means mostly below about 32%
# ATG4B inhibitor: ATG4B (human) cysteine protease inhibition | Q9Y4P1 | ATG4B cleavage of LC3-PLA2, NBD-HPC fluorescence, 1 h | inhibition, % at 8.33 µM | 340,000 compounds, 0.51% hits | AID 504462; in the data active means inhibition above about 40%
# Target sequence (Q9Y4P1 whole entry, looked up): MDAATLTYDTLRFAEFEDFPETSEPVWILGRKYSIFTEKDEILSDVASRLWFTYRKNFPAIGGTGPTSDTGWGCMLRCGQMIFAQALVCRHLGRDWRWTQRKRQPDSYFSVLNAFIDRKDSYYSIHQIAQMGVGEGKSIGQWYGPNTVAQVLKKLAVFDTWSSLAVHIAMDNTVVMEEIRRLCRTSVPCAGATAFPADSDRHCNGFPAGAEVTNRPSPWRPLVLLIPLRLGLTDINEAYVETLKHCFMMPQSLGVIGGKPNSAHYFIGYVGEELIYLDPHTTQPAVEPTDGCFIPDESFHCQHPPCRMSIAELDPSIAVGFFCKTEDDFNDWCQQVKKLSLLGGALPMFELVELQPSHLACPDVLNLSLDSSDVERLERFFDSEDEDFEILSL
# ALR inh: human ALR oxidase inhibition via reduced H2O2; P55789; purified ALR, DTT oxidation, H2O2 HRP-luminol luminescence; inhibition, % (test concentration not listed); 290,000 compounds, 3.8% hits; AID 485317;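 active means mean replicate inhibition above about 79%, with every replicate also reaching it, limit read from the data; inconclusive means only one of the two criteria met; inactive means mean below limit and not every replicate reaching it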
# Target sequence (P55789 whole entry, looked up): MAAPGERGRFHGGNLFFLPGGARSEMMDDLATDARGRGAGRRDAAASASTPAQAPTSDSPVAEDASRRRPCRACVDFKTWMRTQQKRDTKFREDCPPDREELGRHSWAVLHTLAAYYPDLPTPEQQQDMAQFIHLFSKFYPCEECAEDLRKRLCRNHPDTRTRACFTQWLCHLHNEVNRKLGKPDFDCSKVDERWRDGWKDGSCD
# UCH37 DUB inh: blocks the human deubiquitinase UCH37; 330,000 compounds, 0.33% hits; inhibition, % (concentration not given with the values); purified proteasome/UCH37, Ub-AMC cleavage fluorescence; Q9Y5K5;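 active means mean inhibition over replicate wells above about 20%, limit read from the data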;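 further: 0% = compound-free wells with enzyme and 100% = wells lacking proteasome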
#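 assay system = human UCH37 enzyme supplied as purified proteasome complex | amount = proteasome at 0.15 nM in the dispensed enzyme solution | schedule = 30 min compound-proteasome preincubation then 25 min substrate reaction, room temperature | measured by = fluorescence, ex 355 nm, em 460 nm | benchmarks = no-proteasome wells (full inhibition) and compound-free wells (no inhibition)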
# * marks the source's active call; other numbers are inactive results; ? = inconclusive; . = no result shown.
SMILES,NLRP3 yeast inh,Calb FLC,NALP1 inh,ATG4B inhibitor,ALR inh,UCH37 DUB inh
COC(=O)c1ccc(NC(=O)CSCc2ccccc2)cc1,33,-5,-4,1,99*,1
O=C1C=C(c2ccccc2)OC(c2ccccc2)O1 (configuration not stated),1,1,41*,-1,12,-1
CC(C)(C)C(O)=C(C#N)c1nc2ccccc2[nH]1,.,.,.,.,.,3
Cc1cccc(N2CCN(Cc3cc(=O)n4ccsc4n3)CC2)c1C,-46,-3,10,-2,2,3
O=c1cc(CO)oc(C(Nc2ccccn2)c2ccccc2F)c1O (configuration not stated),4,-17,.,0,97*,9
COc1ccccc1OCc1ccc(C(=O)NN)o1,11,-1,0,-14,90*,2
C=CCOc1cccc(C=NNC(=O)CN2CCCCC2)c1,.,.,.,.,.,1
COC(=O)c1ccc(NC(=O)CON=C2CCCc3nonc32)cc1,.,.,.,.,.,-3
O=C(CSC1=NS(=O)(=O)c2ccccc21)Nc1ccccc1,6,-3,64,0,99*,5
Cc1ccc(NC(=O)CCn2c(=S)oc3ccccc32)cc1,6,16,7,11,-2,2
CCN(CC)c1ccc(NC(=O)C2CCCN(S(=O)(=O)c3cnc[nH]3)C2)c(C)c1 (configuration not stated),8,2,0,-3,101*,3
CN(C)c1ccc(CNC(=O)c2cc(S(=O)(=O)N3CCCC3)cn2C)cc1,17,1,21,-14,98*,0
C=CCn1c(SCC(=O)NC2CCCC2)nnc1-c1cccnc1,21,-9,9,-4,3,2
CC1CN(S(=O)(=O)c2cccc(-c3cn4ccccc4n3)c2)CC(C)O1 (configuration not stated),-15,1,6,-20,-9,-4
O=C(O)c1ccc(NN=C/C=C/c2ccccc2[N+](=O)[O-])cc1,.,.,.,.,.,8
O=C(CSCc1cnn(-c2ccccc2)c1-n1cccc1)NCc1ccccn1,-6,-2,-4,4,81*,4
COCCNC(=O)Nc1ccc2c(c1)N(C)C(=O)c1ccccc1S2,3,8,18,6,96*,4
Cc1ccc2nc3c(c(Nc4cccc(O)c4)c2c1)CCC3,9,-1,7,1,98*,-9
Nc1nnc(SCC(=O)c2ccc([N+](=O)[O-])cc2)s1,-1,-3,-6,-6,98*,1
COc1cccc(/C=C(\CC(=O)O)c2nc3ccccc3s2)c1,-1,56,4,-1,.,-1
COC(=O)c1sc(NC(=O)c2cc3c(s2)CCCC3)nc1C,20,-8,33*,-14,3,-10
Cc1ccc(C(=O)NCC(=O)OC(C)C(=O)Nc2ccccc2[N+](=O)[O-])s1 (configuration not stated),-3,.,.,-3,-4,3
CC1CCc2c(sc3nc(CN4CCOCC4)nc(Sc4ccccc4)c23)C1 (configuration not stated),13,0,18,-5,98*,-2
CCOC(=O)C(=O)Nc1nc(-c2ccccc2)c(-c2ccccc2)o1,-34,10,12,0,88*,2
Cc1ccc(CNc2nc3c([nH]2)c(=O)n(C)c(=O)n3C)cc1,-4,1,5,-1,2,4
SMILES,NLRP3 yeast inh,Calb FLC,NALP1 inh,ATG4B inhibitor,ALR inh,UCH37 DUB inh
CC(=O)c1ccc(NC(=O)CSc2nc(=O)cc(N)n2-c2ccccc2)cc1,11,-6,-2,-11,99*,2
CCCCNC(=O)c1onc(CSc2cccc3ccccc23)c1C(=O)O,1,-18,-13,-9,98*,-1
O=C(CSc1nc2ccccc2s1)NC1CCCC1,27,17,.,-1,99*,3
COc1ccccc1N1CC(C(=O)NCCC2=CCCCC2)CC1=O (configuration not stated),8,.,.,-2,-5,0
Cc1ccc(S(=O)(=O)c2c(C)nn(C(C)(C)C)c2OC(=O)c2ccc(Br)o2)cc1,45,87*,3,-1,.,-1
CCOc1ccc(C2=Nn3c(nnc3-c3ccccc3OC)SC2)cc1,.,?,-3,-11,.,6
O=C(O)CCn1c(-c2ccccc2)cc2ccccc21,-8,11,34*,-1,-6,-6
O=C(C1CCCN1S(=O)(=O)c1cccc2cccnc12)N1CCN(c2ccccc2)CC1 (configuration not stated),9,5,1,-7,88*,5
COCCNC(=O)c1cc2c3ccccc3n(C)c2s1,-7,-3,-16,1,99*,-27
O=C(NCC(c1cccnc1)N1CCN(c2ccc(F)cc2)CC1)OCc1ccccc1 (configuration not stated),15,21,-7,0,64,-2
COc1ccccc1NC(=S)NNC(=O)c1nn(C)c(C)c1Br,8,-9,7,4,60,0
O=C(O)c1ccc(C=Nn2c(C3CCCCC3)n[nH]c2=S)cc1,.,.,.,.,.,2
COC(=O)c1ccc(C=NN2CCN(Cc3ccc(C)cc3C)CC2)cc1,.,.,.,.,.,5
Cc1cccc(OCCCC(=O)Nc2ccc(Br)cc2)c1,19,9,.,2,-4,-1
N#Cc1c2n(c3c(=O)n(Cc4ccccc4)cnc13)CCCC2,7,12,-20,-17,84*,0
O=C1Nc2ccccc2C1=NN=Cc1cccc(O)c1,.,.,.,.,.,7
Cc1ccc(-n2ncc3c(NCc4ccccc4)ncnc32)cc1,18,-3,41*,-9,-23,-3
c1ccc2c(NC3CCCC3)nnc(NC3CCCC3)c2c1,-2,-11,.,10,98*,-19
COc1ccc(N2CCN(C(=O)NC34CC5CC(CC(C5)C3)C4)CC2)cc1,6,-61,2,-20,85*,4
O=C(Nc1ccccc1F)c1ccc(Cn2cc(Cl)cn2)cc1,32,-5,-14,5,100*,0
CCOC(=O)C1CCCN(c2c(NCCCN(C)c3ccccc3)c(=O)c2=O)C1 (configuration not stated),27,-5,-15,-2,99*,5
Oc1ccccc1C=Nn1cnnc1,.,.,.,.,.,0

# Screening data as filed in PubChem.
